Compound activity from PubChem.
The full list was thinned out, with hits kept by preference.
S100A4 MyoIIA = inhibitors of S100A4-myosin IIA peptide binding, primary screen, biochemical, fluorescence polarization, TAMRA-MyoIIA peptide. Protein S100-A4 (Homo sapiens), P26447. inhibition, % at 10.7 µM. hit rate 0.14% among 360,000. AID 652163, 2013;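 active = mean inhibition of at least 70% across replicates, with every replicate also reaching that level; inconclusive = mean inhibition reaches 70% but some replicates fall short; inactive = mean inhibition below 70%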
Target sequence (P26447 whole entry, looked up): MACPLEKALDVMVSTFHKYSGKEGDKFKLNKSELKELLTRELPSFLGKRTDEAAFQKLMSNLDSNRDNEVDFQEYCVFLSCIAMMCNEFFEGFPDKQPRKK
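Material: S100A4 monomer protein | Medium: HEPES pH 7.2 with CaCl2, KCl, NaCl, DTT, Triton | Reagent: Labelled myosin peptide probe, 5 nM | Doses: One dose per compound | Times: 5 min incubation before reading | Benchmarks: Neutral control DMSO, positive control TFP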
FGF22 binding = binders of human FGF22 protein, primary screen, FGF22 synaptogenesis inhibitor project, biophysical, thermal shift, single point | Fibroblast growth factor 22 (Homo sapiens), Q9HCT0 | recombinant FGF22 thermal shift, SYPRO orange fluorescence; percent of sucrose octasulfate shift, DMSO zero | activity (Tm shift, normalised), % at 9.99 µM | hit rate 1.5% among 340,000;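 active = mean Tm shift, scaled 0 neutral to 100 positive control, at about 1.3% or above, every replicate too, limit read from the data; inconclusive = no clear call, values can overlap the other calls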
PDI inh = inhibitors of human PDI, primary screen, biochemical, turbidity, single point, plate reader; Protein disulfide-isomerase (Homo sapiens), P07237; PDI insulin aggregation turbidity, A650, 90 min; inhibition, % at 10 µM; hit rate 0.052% among 350,000;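 active = mean inhibition across replicates of 30% or more, whatever share of single replicates reach that level; inconclusive = mean inhibition below 30% while every single replicate reaches 30%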
Target sequence (P07237 whole entry, looked up): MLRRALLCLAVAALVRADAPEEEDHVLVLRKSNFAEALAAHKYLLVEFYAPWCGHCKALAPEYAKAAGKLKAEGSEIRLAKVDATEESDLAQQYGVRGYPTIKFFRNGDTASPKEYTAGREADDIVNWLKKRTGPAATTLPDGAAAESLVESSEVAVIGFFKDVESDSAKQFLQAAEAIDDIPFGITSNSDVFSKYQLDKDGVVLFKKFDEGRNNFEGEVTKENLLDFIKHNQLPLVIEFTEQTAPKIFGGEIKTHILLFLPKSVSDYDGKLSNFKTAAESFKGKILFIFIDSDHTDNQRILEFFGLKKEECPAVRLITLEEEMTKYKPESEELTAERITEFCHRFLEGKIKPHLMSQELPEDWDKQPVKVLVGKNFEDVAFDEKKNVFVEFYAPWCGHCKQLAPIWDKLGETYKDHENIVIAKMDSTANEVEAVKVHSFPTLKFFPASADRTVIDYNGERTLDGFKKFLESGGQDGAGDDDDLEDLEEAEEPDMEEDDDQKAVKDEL
ERp5 inh = inhibitors of ERp5-driven insulin aggregation, primary screen, biochemical, turbidity, absorbance 650 nm, single point. 90 min. hit rate 0.05% among 350,000. inhibition, % at 9.99 µM. Protein disulfide-isomerase A6 (Homo sapiens), Q15084;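 active = mean replicate inhibition above about 25%, with every replicate also reaching it, limit read from the data, passing the limit was not always enough; inconclusive = only one of those two criteria met; inactive = neither criterion met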
ERAP1 HTS inh = human ERAP1 aminopeptidase inhibitors, primary screen, biochemical, single point, plate reader; Endoplasmic reticulum aminopeptidase 1 (Homo sapiens), Q9NZ08; recombinant ERAP1, Leu-AMC fluorescence, 60 min; inhibition, % at 10.7 µM; hit rate 0.15% among 340,000; AID 652197, 2013;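 active = mean replicate inhibition of at least 30%, or all replicates individually reaching that 30% level; inactive = mean below 30% and not every replicate reaching it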
Hits are given with their value; - = inactive; ? = inconclusive; . = not tested or not shown.

SMILES	S100A4 MyoIIA	FGF22 binding	PDI inh	ERp5 inh	ERAP1 HTS inh
CS(=O)(=O)Nc1cccc(NC(=O)c2cccc3c(-c4cccnc4)coc23)c1	.	.	-	.	.
O=[N+]([O-])c1cccc(S(=O)(=O)Nc2cccc(-c3ccc(N4CCOCC4)nn3)c2)c1	-	-	-	-	-
CCCc1nc2c(=O)n(C)c(=O)nc-2n(C)n1	-	-	160	85	-
CCOC(=O)C1CCCN(C2CC(=O)N(c3ccc(C(C)C)cc3)C2=O)C1 (configuration not stated)	-	-	-	-	-
CCN(CC(=O)Nc1ccc2c(c1)OCCO2)C(=O)CC1CCCC1	.	.	33	.	.
CC(C)Cc1nnc(NC(=O)C2CC(=O)N(Cc3ccccc3)C2)s1 (configuration not stated)	-	-	-	-	-
O=C(O)CN1CCNCCN(CC(=O)O)CCNCC1	-	43	-	-	-
O=C(Cc1ccccn1)N1CC(=O)N2[C@H](CO)[C@@H](c3ccc(-c4ccccc4)cc3)[C@H]2C1	-	.	.	-	-
CC1=C(C(=O)N(C(C)C)C(C)C)CC(CC(=O)NCCCN(C)C)C(=O)N1Cc1ccc(F)cc1 (configuration not stated)	-	-	.	-	-
CCN(CC)C(=O)c1ncn(C)c1C(=O)N(CC)CC	-	-	-	-	107.3
O=C(N/N=C/CCc1ccccc1)c1ccc(CN2c3cccc4cccc(c34)S2(=O)=O)cc1	.	.	-	.	.
COc1ccccc1NC(=O)CN(Cc1ccco1)C(=O)c1ccc(N2CCCC2=O)cc1	-	43.5	-	-	-
O=C(c1ccc([N+](=O)[O-])cc1)N1CCSC1c1ccc(Br)cc1 (configuration not stated)	-	-	-	-	-
CN(NC1OC(=O)c2ccccc21)c1ccc(Cl)cc1[N+](=O)[O-] (configuration not stated)	-	-	-	-	-
CC(C)NC(=O)N(C)C[C@H]1Oc2ccc(NC(=O)CCCN(C)C)cc2C(=O)N([C@H](C)CO)C[C@H]1C	111	-	.	-	-
C[C@@H]1CN([C@@H](C)CO)C(=O)c2cc(NC(=O)CCCN(C)C)ccc2O[C@@H]1CN(C)S(=O)(=O)c1ccccc1	-	-	.	-	-
CCCOC(=O)c1ccc(NC(=O)c2cc(=O)[nH]c3ccccc23)cc1	-	-	-	-	-
COc1ccc(N2C(=O)C(CC(=O)Nc3ccccc3)N(CCc3ccc(OC)c(OC)c3)C2=O)cc1 (configuration not stated)	-	44	-	-	-
CCCN1CCCCC(NC(=O)c2c(F)cccc2F)C1=O (configuration not stated)	107	-	.	-	-
C[C@@H]1O[C@@H](O[C@H]2[C@H](O)[C@@H](O)[C@H](Oc3c(-c4ccc(O)cc4)oc4cc(O)cc(O)c4c3=O)O[C@@H]2CO)[C@H](O)[C@H](O)[C@H]1O	-	-	55	-	-
O=C(c1ccc(S(=O)(=O)Nc2ccc(F)cc2)cc1)N1CCN(c2ccccn2)CC1	-	42.9	-	-	-
Cc1c(C(=O)Nc2ccc(-c3nnc4n3CCCCC4)cc2)oc2c1ccc1ccccc12	.	.	-	.	.
CC[n+]1c(/C=C/c2ccc(N(C)C)cc2)ccc2ccccc21	-	-	-	-	-
O=C(N/N=C/c1ccc([N+](=O)[O-])cc1)c1ccccc1OCc1ccccc1	-	-	-	-	-
O=C(C[C@H]1CC[C@H]2[C@@H](COC[C@@H](O)CN2C(=O)Nc2ccc(Cl)c(Cl)c2)O1)NCc1ccc(Cl)c(Cl)c1	-	1.3	.	-	-
SMILES	S100A4 MyoIIA	FGF22 binding	PDI inh	ERp5 inh	ERAP1 HTS inh
O=C(c1ccc(NS(=O)(=O)c2cccc3cccnc23)cc1)N1CCCCC1	-	43.7	-	-	-
CCn1c(CNC(=O)c2ccco2)nnc1SCC(=O)c1ccc(OC)cc1	-	43	-	-	-
COc1cc(C(=S)N2CCC(C(N)=O)CC2)ccc1O	.	.	-	.	.
Cc1cccc(NC(=S)N2CCC(c3nc4ccccc4o3)CC2)c1	-	-	-	-	-
CN(C)S(=O)(=O)c1cccc(C(=O)OCC(=O)NCc2ccc3c(c2)OCO3)c1	-	43	-	-	-
CCc1cc(-c2[nH]ncc2-c2ccc([N+](=O)[O-])cc2)c(O)cc1OC	.	.	-	.	.
O=C(O)CC(CCc1ccccc1)OC1OC(CO)C(O)C(O)C1O (configuration not stated)	-	-	.	-	32.2
CCOC(=O)C1CCCN(C2=NC(=O)/C(=C/c3ccc(N(C)C)cc3)S2)C1 (configuration not stated)	-	1.9	-	-	-
COc1ccc(CN(C)C[C@@H]2Oc3ccc(NS(=O)(=O)c4ccccc4)cc3CC(=O)N([C@H](C)CO)C[C@H]2C)cc1	134	-	.	-	-
COc1ccc(N(C(=O)CCl)C(C(=O)NCCc2ccccc2)c2cccs2)cc1 (configuration not stated)	-	43	-	-	-
Cc1ccccc1OCc1n(CC(=O)OC2CC(C)CCC2C(C)C)c2ccccc2[n+]1C (configuration not stated)	-	43.3	-	-	-
Nn1c(SCC(=O)NC2CCCCCC2)nnc1-c1ccco1	-	-	-	-	-
CSc1ccccc1OCc1cc(C(=O)NCCn2nc(C)cc2C)no1	-	-	-	-	-
Cn1c(C(=O)N2CCOCC2)cc2c(=O)n3ccccc3nc21	-	-	-	-	57
Cc1c(/C=N/NC(=O)c2cccnc2)cc(C#N)n1C	-	43	-	-	-
COc1ccccc1NC(=O)COC(=O)c1ccc(S(=O)(=O)N2CCCCCC2)cc1	-	43.2	-	-	-
CC1CCC(C(C)C)C(OC(=O)Cn2c(-c3ccc(Br)cc3)[n+](C)c3ccccc32)C1 (configuration not stated)	-	-	-	-	-
CCOC(=O)C1CCN(C(=O)c2c(-c3ccccc3)noc2C)CC1	-	43	-	-	-
COc1ccc(C2=CN(Cc3ccccc3)C(c3ccccc3)CC2=O)cc1 (configuration not stated)	-	-	-	-	-
CC(C)N1CCN(Cc2ccc3c(c2)Cc2ccccc2-3)CC1CCO (configuration not stated)	-	43	-	-	-
O=C(c1ccc2c(c1)OCO2)N1CC(=O)N2[C@H](CO)[C@H](c3ccc(C#Cc4ccccc4)cc3)[C@@H]2C1	-	.	.	-	-
CC(NC(=O)C1CCCC1)c1ccccc1 (configuration not stated)	-	-	-	-	-
Cc1cc(NC(=S)N(Cc2ccc(Cl)cc2)Cc2ccc(C(=O)O)cc2)ccc1Cl	-	44	-	-	-
COc1ccc(N/C(=C2\CCCC2=O)C2CCCCC2)cc1	-	-	-	-	-
CN(Cc1cn(C)nc1-c1ccccc1F)Cc1nccn1C	-	-	-	-	-
Cc1cc(/C=C2\NC(=O)NC2=O)c(C)n1-c1ccc(N2CCOCC2)cc1	-	-	-	-	-
